PAFAH1B2 FP inh: blocks human PAF acetylhydrolase 1b catalytic subunit 2; 1.2% of 340,000 active; recombinant PAFAH1B2, FP-rhodamine activity probe, fluorescence polarization; inhibition, % at 3.39 µM; P68402;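 active = inhibition above the mean of all tested compounds plus 3 SD, cut at about 24% in these data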;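 note: 0% = enzyme with DMSO and 100% = wells lacking PAFAH1B2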
Target sequence (P68402 whole entry, looked up): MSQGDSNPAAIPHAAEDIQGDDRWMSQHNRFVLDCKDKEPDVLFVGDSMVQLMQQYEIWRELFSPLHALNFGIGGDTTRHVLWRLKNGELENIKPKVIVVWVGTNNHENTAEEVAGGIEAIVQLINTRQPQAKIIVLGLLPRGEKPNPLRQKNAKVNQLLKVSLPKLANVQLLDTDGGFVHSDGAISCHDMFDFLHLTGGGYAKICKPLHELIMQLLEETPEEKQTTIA
GRIN3A LBD mod: NR3A (human) ligand-binding domain modulation; NR3A LBD differential scanning fluorimetry, Tm shift; 0% = protein alone, 100% = glycine-bound protein; 2.5% of 340,000 active; Tm shift relative to glycine control, % at 25 µM;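 active = melting temperature shift of at least 10% of the positive control shift, at one fixed dose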
UCH37 DUB inh: blocks the human deubiquitinase UCH37; Q9Y5K5; inhibition, % (test concentration not listed); 0.33% of 330,000 active; purified proteasome/UCH37, Ub-AMC cleavage fluorescence;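 active = mean inhibition over replicate wells above about 20%, limit read from the data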;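 note: 0% = compound-free wells with enzyme and 100% = wells lacking proteasome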
Target sequence (Q9Y5K5 whole entry, looked up): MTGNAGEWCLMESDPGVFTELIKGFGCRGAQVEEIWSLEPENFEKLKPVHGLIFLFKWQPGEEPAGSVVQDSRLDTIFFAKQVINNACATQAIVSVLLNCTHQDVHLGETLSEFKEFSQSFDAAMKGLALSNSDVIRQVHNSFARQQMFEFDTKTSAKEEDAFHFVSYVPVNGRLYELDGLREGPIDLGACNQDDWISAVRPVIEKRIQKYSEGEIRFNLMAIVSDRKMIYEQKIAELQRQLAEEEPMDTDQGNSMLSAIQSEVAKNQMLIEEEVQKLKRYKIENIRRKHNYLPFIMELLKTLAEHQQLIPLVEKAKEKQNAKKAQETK
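Schedule: 30 min plus 25 min, room temperature / Material: human UCH37 within purified proteasomes / Technique: AMC fluorescence intensity at 355/460 nm / Buffer or medium: pH 7.4 Tris-HCl (50 mM) with ovalbumin, ATP-MgCl2, DTT / Controls: wells without proteasome as full block, compound-free enzyme plus substrate as uninhibited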
pPAFAH inh: inhibitors of human plasma PAF acetylhydrolase (pPAFAH). recombinant pPAFAH, FP-rhodamine probe fluorescence polarization. inhibition, % at 3.39 µM. 1.5% of 330,000 active. AID 463082;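 active = inhibition above the mean inhibition across the screen plus 3 SD, cut at about 25% in these data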;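 note: inhibitors block binding of the rhodamine activity-based probe so polarization drops; 0% = enzyme with DMSO and 100% = wells lacking pPAFAH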
PAFAH2 FP inh: inhibitors of human PAFAH2; Q99487; recombinant PAFAH2, FP-rhodamine activity probe, fluorescence polarization; inhibition, % at 3.39 µM; 0.99% of 340,000 active; AID 492956;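 active = inhibition above the mean over all tested compounds plus 3 SD, cut at about 30% in these data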;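 note: inhibitors block probe labeling of enzyme so polarization drops; 0% = enzyme with DMSO and 100% = wells lacking PAFAH2 protein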
PAFAH1B3 inh: PAFAH1B3 (human) inhibition | Q15102 | recombinant PAFAH1B3, FP-rhodamine probe, fluorescence polarization | inhibition, % at 3.39 µM | 0.28% of 340,000 active | AID 492972;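 active = inhibition above the screen-wide average of all tested compounds plus 3 SD, cut at about 25% in these data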;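 note: 0% = enzyme with DMSO only and 100% = wells lacking PAFAH1B3 protein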
The depositor's hits bear a star; i = inactive; . = no result shown. Compounds with a hit are over-represented: about 4.8% of the library has one in this group of screens.

SMILES	PAFAH1B2 FP inh	GRIN3A LBD mod	UCH37 DUB inh	pPAFAH inh	PAFAH2 FP inh	PAFAH1B3 inh
O=C1CC(SCc2nc3ccccc3[nH]2)C(=O)N1c1ccc(F)c(Cl)c1 (centres undefined)	29*	-2	2	2	2	5
CCN1C(=O)C(CC(=O)Nc2ccc(F)cc2)N(Cc2ccco2)C1=S (centres undefined)	-4	-1	-1	-4	3	8
O=C(NN=Cc1ccc(O)c(O)c1)C1c2ccccc2Oc2ccccc21	.	.	-1	.	.	.
O=C(NN=Cc1ccc(N2CCOCC2)o1)c1cccc(C(F)(F)F)c1	.	.	10	.	.	.
O=C(Nc1ccc(S(=O)(=O)Nc2ccc(F)cc2)cc1)c1ccc(CN2CCOCC2)cc1	0	-8	2	34*	4	1
COC(=O)c1cccc(NC(=O)/C=C/c2cccc([N+](=O)[O-])c2)c1	-1	17*	-2	-1	-7	4
Cc1cc(NS(=O)(=O)c2ccc(NC(=O)C(C)Oc3ccc(Cl)cc3)cc2)no1 (centres undefined)	30*	-2	0	-5	0	5
Oc1ccc2ccccc2c1/C=C/c1ccc2c(Br)cc(Br)c(O)c2n1	5	15*	.	.	12	23
O=C1NC2(NN1c1ccccc1)C1CC3CC(C1)CC2C3 (centres undefined)	2	1	0	4	-1	1
CN(C(=O)CC1C(=O)NCCN1Cc1ccc(F)cc1)C1CCOCC1 (centres undefined)	3	-4	-6	3	-1	7
C[C@@H]1CN([C@H](C)CO)C(=O)c2cc(NS(=O)(=O)c3ccc(F)cc3)ccc2O[C@@H]1CN(C)Cc1ccc(Cl)c(Cl)c1	25*	13*	3	29*	10	7
CC(=NNC(=O)C(O)c1ccccc1)c1ccc(Cl)cc1 (centres undefined)	.	.	1	.	.	.
O=c1[nH][nH]c(C(F)(F)F)c1C=Nc1ccccc1	7	0	6	1	2	7
ON=Cc1cn(-c2ccccc2)nn1	.	.	4	.	.	.
CCC(C)(C)C1CCC2(CC1)NC(=O)N(CC(=O)N1CCN(C(=O)c3ccco3)CC1)C2=O (centres undefined)	25*	0	2	2	0	2
CCOC(=O)C(CC(=O)O)=C(c1ccccc1)c1ccccc1	32*	1	0	2	5	8
O=C(COC(=O)Cc1ccc(Br)cc1)Nc1ccc(Cl)cn1	12	-7	1	25*	9	5
O=[N+]([O-])c1cccc(N/N=C/c2cc([N+](=O)[O-])ccc2O)c1	-1	31*	.	28*	39*	8
CC(=NNc1nncc2ccccc12)c1ccc(C(C)(C)C)cc1	.	.	3	.	.	.
Cc1ccccc1Cc1c(C)nc2nc(SCC(=O)NCc3ccco3)nn2c1C	5	0	2	8	6	13
CCC1SC(=NN=Cc2ccco2)N(Cc2ccc(F)cc2)C1=O (centres undefined)	.	.	3	.	.	.
Cc1ccc(OCC(O)Cn2c(NCCc3ccccc3)nc3c2c(=O)[nH]c(=O)n3C)cc1 (centres undefined)	10	11*	4	11	4	-1
CCOc1ccc(NC(=O)CCC(=O)NNC(=O)Nc2ccc(Cl)cc2)cc1	.	12*	4	0	.	.
CN(Cc1nc(-c2cnccn2)no1)CC1(c2ccccc2)CC1(C)C (centres undefined)	26*	-5	2	5	-4	9
CC1=C(C#N)c2nc(N)c(C#N)c(C)c2/C1=C\c1ccc(OCC(=O)O)c(Cl)c1	2	-1	-24	32*	18	8
SMILES	PAFAH1B2 FP inh	GRIN3A LBD mod	UCH37 DUB inh	pPAFAH inh	PAFAH2 FP inh	PAFAH1B3 inh
N#CC1=C(N)Nc2nc3ccccc3n2C1c1ccc(Cl)cc1 (centres undefined)	-3	38*	-6	-1	0	5
CC1(C)CC(=O)C2=C(C1)NC(SCC(=O)Nc1ccccc1)=C(C#N)C21CCCCC1	4	12*	3	6	0	-2
N#Cc1c(-c2ccccc2)nc(SCC(=O)Nc2ccccc2)[nH]c1=O	7	-4	3	-2	-2	14
CCc1ccc(Nc2n[n+](-c3ccccc3)c(-c3ccc(N(CC)CC)cc3)s2)cc1	3	-4	0	30*	10	5
COc1c(C)oc2cc(O)ccc2c1=O	6	1	i	7	-2	12
COc1cc(NC(=O)c2ccco2)c(OC)cc1NC(=O)Nc1cccc(Cl)c1	2	22*	-3	12	5	12
Cc1ccc(-c2ccc([C@H]3[C@H]4C=CC[C@@H](C)[C@@H]4C(=O)N3Cc3ccccc3)c(F)c2)cc1	4	13*	-1	0	-5	-2
Cc1ccc(C=NNC(=O)CNC(=O)COc2ccccc2)cc1	.	.	5	.	.	.
Cc1ccc(C2CC(=O)Oc3cc(O)ccc32)cc1 (centres undefined)	24*	-5	.	17	26	34*
COc1ccccc1Nc1nc(-c2cccc(N3C(=O)c4ccccc4C3=O)c2)cs1	8	15*	2	-3	0	3
CC1CCCC(C)N1N=Cc1cccc([N+](=O)[O-])c1 (centres undefined)	.	.	0	.	.	.
Cc1ccc(C(=O)Nc2ccc3ccccc3c2)cc1	6	16*	1	-6	7	10
O=C(NCCc1c[nH]c2ccccc12)c1ccc2nc[nH]c2c1	1	27*	2	14	3	10
CC(=O)Nc1ccc(-c2csc(Nc3ccc(S(N)(=O)=O)cc3)n2)cc1	-1	-4	3	13	-3	14
CCC(=O)N(c1ccc(C(=O)O)cc1)c1nc(-c2ccc(OC)cc2)c(C)s1	6	-1	3	6	1	1
Cc1ccc(C(C)C)c(OCC(=O)NN=Cc2cccn2C)c1	.	.	4	.	.	.
O=C(NN=Cc1ccc(Br)s1)c1ccco1	.	.	12	.	.	.
O=C(COC(=O)c1ccc(Cl)s1)c1ccc[nH]1	-7	-1	3	9	13	7
CC(C)c1ccc(S(=O)(=O)N2CCN(C(=O)[C@@H]3CCCN3C(=O)c3cccs3)CC2)cc1	6	-1	3	.	3	5
COc1ccc(OCC(O)CNC(=O)c2ccc(Br)cc2)cc1 (centres undefined)	6	-28	3	1	-9	1
COc1ccc(OCCCC(=O)Nc2ccc(N3CCOCC3)cc2)cc1	2	28*	0	0	-1	-2
CC(=NNC(=O)c1ccccc1)c1ccc(N2CCCCC2)cc1	.	.	-51	.	.	.
O=C(NN=Cc1ccccc1)c1n[nH]c2c1CCCC2	.	.	1	.	.	.
Cc1ncc(CO)c(/C=N/NC(=S)Nc2ccc(Cl)c(Cl)c2)c1O	7	23*	.	24	17	14
